# Active and inactive are the calls of the source. The rule behind the calls is not given here.
# Experiments:
# Staphylococcus aureus [1] = assay: Antibacterial activity against Staphylococcus aureus NCTC 6571 strain.; format: functional
# Aspergillus niger [2] = assay: Antifungal activity against Aspergillus niger IMI17454 strain.; format: functional; settings: Aspergillus niger; read-out: MIC
# Escherichia coli = assay: Antibacterial activity against Escherichia coli NCTC 9001 strain.; format: functional, organism-based
# Enterobacter cloacae = assay: Antibacterial activity against Enterobacter cloacae NCTC 10005 strain.; format: functional, organism-based
# Enterococcus faecalis [3] = assay: Antibacterial activity against Streptococcus faecalis NCTC 775 strain.; format: functional
# [4] = tested on: Mycolicibacterium fortuitum; assay: Antibacterial activity against Mycobacterium fortuitum NCTC 10394 strain.; format: functional
# Proteus vulgaris = assay: Antibacterial activity against Proteus vulgaris NCTC 4175 strain.; format: functional
# Staphylococcus aureus [5] = assay: Antibacterial activity against methicillin-resistant Staphylococcus aureus (MRSA) PHLS M1 strain.; format: functional
# How it was run: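 Read-out is the minimum inhibitory concentration, reported in µM. Amoxycillin is tested alongside as the reference antibiotic.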
# Aspergillus nidulans = assay: Antifungal activity against Aspergillus nidulans CABI 0160037 strain; format: functional
# Candida albicans = assay: Antifungal activity against Candida albicans NCPF 3179 strain.; format: functional; settings: Candida albicans; read-out: MIC
# Klebsiella aerogenes [6] = assay: Antibacterial activity against Klebsiella aerogenes WRL CN 345 strain.; format: functional, WRL CN 375; settings: Klebsiella aerogenes, WRL CN 375; read-out: MIC
# Staphylococcus aureus [7] = assay: Antibacterial activity against MRSA PHLS M1 strain; na = not active; format: functional, organism-based
# [8] = Antibacterial activity against Proteus vulgaris NCTC 4175 strain; na = not active; format: functional
# [9] = Antibacterial activity against Enterobacter cloacae NCTC 10005 strain; format: functional
# [10] = Antifungal activity against Candida albicans NCPF 3179 strain; na = not active; format: functional
# Staphylococcus aureus [11] = assay: Antibacterial activity against Staphylococcus aureus NCTC 6571 strain; na = not active; format: functional, organism-based
# [12] = tested on: Mycolicibacterium fortuitum; assay: Antibacterial activity against Mycobacterium fortuitum NCTC 10394 strain; na = not active; format: functional, organism-based
# Enterococcus faecalis [13] = assay: Antibacterial activity against Streptococcus faecalis NCTC 775 strain; na = not active; format: functional, organism-based
# Klebsiella aerogenes [14] = assay: Antibacterial activity against Klebsiella aerogenes WRL CN 345 strain; na = not active; format: functional, organism-based
# Aspergillus niger [15] = assay: Antifungal activity against Aspergillus niger IMI17454 strain; na = not active; format: functional
MIC (Staphylococcus aureus [7]),Compound,MIC (Staphylococcus aureus [1]),MIC (Aspergillus niger [2]),MIC (Escherichia coli),MIC (Enterobacter cloacae),MIC (Enterococcus faecalis [3]),MIC [4],MIC (Proteus vulgaris),MIC (Staphylococcus aureus [5]),MIC (Aspergillus nidulans),MIC (Candida albicans),MIC (Klebsiella aerogenes [6]),MIC [8],MIC [9],MIC [10],MIC (Staphylococcus aureus [11]),MIC [12],MIC (Enterococcus faecalis [13]),MIC (Klebsiella aerogenes [14]),MIC (Aspergillus niger [15])
,CN[C@@H]1[C@H](O[C@H]2[C@H](O[C@H]3[C@H](O)[C@@H](O)[C@H](N=C(N)N)[C@@H](O)[C@@H]3N=C(N)N)O[C@@H](C)[C@]2(O)C=O)O[C@@H](CO)[C@H](O)[C@H]1O [STREPTOMYCIN],10.8 µM,,,,,,,,,,,,,,,,,,
,CC(C)CCn1cc(NC(=O)c2cc(NC(=O)c3cc([N+](=O)[O-])cn3C)cn2C)cc1C(=O)Nc1cc(C(=O)NCCCN(C)C)n(C)c1,31.6 µM,15.8 µM,inactive,inactive,15.8 µM,15.8 µM,126 µM,126 µM,25.8 µM,15.8 µM,15.8 µM,,,,,,,,
inactive,CC(C)n1cc(NC(=O)c2cc(NCc3ccccc3)cn2C)cc1C(=O)Nc1cc(C(=O)NCCCN(C)C)n(C)c1,147 µM,147 µM,inactive,inactive,147 µM,73.5 µM,,,73.5 µM,147 µM,147 µM,inactive,,,,,,,
inactive,CC(=O)Nc1cc(C(=O)Nc2cc(C(=O)Nc3cc(C(=O)NCCCN4CCCC4)n(C)c3)n(C)c2)n(C)c1,,153 µM,inactive,,153 µM,76.9 µM,,,153 µM,,153 µM,inactive,153 µM,inactive,inactive,,,,
,Cc1oc(CNC(=O)c2cc(NC(=O)c3cc(NC=O)cn3C)cn2C)nc1C(=O)NCCCN(C)C,,160 µM (not active),inactive,,,,,160 µM (not active),160 µM (not active),,,inactive,160 µM (not active),inactive,inactive,inactive,inactive,inactive,
,CC(C)n1cc(NC(=O)c2cc(NC(=O)c3cc(NC=O)cn3C(C)C)cn2C(C)C)cc1C(=O)NCCCN(C)C,144 µM,72 µM,inactive,,72 µM,72 µM,144 µM,144 µM,72 µM,144 µM,36 µM,,36 µM,,,,,,
,COc1cccc(C(=O)Nc2cc(C(=O)Nc3cc(C(=O)Nc4cc(C(=O)NCCCN5CCN(C)CC5)n(C)c4)n(CCC(C)C)c3)n(C)c2)c1,60 µM,121 µM,inactive,,60.4 µM,121 µM,121 µM,121 µM,30.2 µM,121 µM,121 µM,,121 µM,,,,,,
,CC(=O)Nc1cc(C(=O)Nc2cc(C(=O)Nc3cc(C(=O)NCCCN(C)C)n(C)c3)n(C)c2)n(C)c1,,160 µM,inactive,,160 µM,160 µM,160 µM,40 µM,160 µM,160 µM,80 µM,,160 µM,,inactive,,,,
,CN(C)CCCNC(=O)c1cc(NC(=O)c2cc(NC(=O)c3cc(NC=O)cn3C)cn2CC2CC2)cn1C,153 µM,,inactive,,76.9 µM,38.4 µM,,76.9 µM,153 µM,76.9 µM,38.4 µM,inactive,76.9 µM,,,,,,inactive
,CN(C)CCCNC(=O)c1cc(NC(=O)c2cc(NC(=O)c3cc(NC=O)cn3C)cn2C2CCCC2)cn1C,75 µM,,inactive,inactive,75 µM,75.3 µM,,75.3 µM (not active),,75.3 µM,,inactive,,,,,,inactive,inactive
,COc1cccc(C(=O)Nc2cc(C(=O)Nc3cc(C(=O)Nc4cc(C(=O)NCCCN(C)C)n(C)c4)n(CCC(C)C)c3)n(C)c2)c1,16.2 µM,,inactive,inactive,16.2 µM,32.4 µM,,2 µM,,,,inactive,,inactive,,,,inactive,inactive
,CC(C)n1cc(NC(=O)c2cc(NC(=O)c3cc(NC=O)cn3C(C)C)cn2C)cc1C(=O)NCCCN(C)C,,,inactive,inactive,,,,150 µM,150 µM,75 µM,,inactive,,,inactive,inactive,inactive,inactive,inactive
